For 13 compounds, Activity results are on record in ChEMBL document CHEMBL4184287, “Investigating PKA-RII specificity using analogs of the PKA:AKAP peptide inhibitor STAD-2” (Bioorg Med Chem, 2018).

Structures are written as SMILES. The source made the active and inactive calls. No cut-off for these calls is given here.

Experiment [1] deals with cAMP-dependent protein kinase type I-beta regulatory subunit (Homo sapiens) (UniProt P31321). Nature of the experiment: Binding affinity to recombinant human full length PKA-R1beta expressed in Escherichia coli BL21 DE3-RIL cells assessed as reduction in interaction with AKAP at 20 nM by fluorescence polarization analysis. The method in brief: (§1)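 Single-concentration direct FP screen: 5 μM full-length recombinant human RIα or RIβ mixed with 20 nM 5(6)-FAM-labelled peptide in 20 mM MOPS pH 7, 150 mM NaCl, 0.005% (v/v) CHAPS. Read at room temperature, Ex 482 nm/Em 520 nm, in duplicate.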
Sequence of cAMP-dependent protein kinase type I-beta regulatory subunit (Homo sapiens) (P31321 whole entry): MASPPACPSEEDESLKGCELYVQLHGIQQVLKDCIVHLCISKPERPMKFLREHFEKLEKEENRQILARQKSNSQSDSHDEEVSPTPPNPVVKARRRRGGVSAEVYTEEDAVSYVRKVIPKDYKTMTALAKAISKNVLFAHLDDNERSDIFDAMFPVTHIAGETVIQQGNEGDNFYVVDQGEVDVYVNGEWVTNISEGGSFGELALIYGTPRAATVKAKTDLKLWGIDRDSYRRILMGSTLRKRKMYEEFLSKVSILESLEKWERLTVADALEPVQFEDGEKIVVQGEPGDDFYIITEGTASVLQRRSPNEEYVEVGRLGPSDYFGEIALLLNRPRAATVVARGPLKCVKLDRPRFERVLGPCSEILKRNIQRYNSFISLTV
A general note: In fluorescence polarisation assays a small probe gives low polarisation when free and higher when bound to something large.

For experiment [2], the target named is cAMP-dependent protein kinase type I-alpha regulatory subunit (Homo sapiens) (UniProt P10644). Briefly: Binding affinity to recombinant human full length PKA-R1alpha expressed in Escherichia coli BL21 DE3-RIL cells assessed as reduction in interaction with AKAP at 20 nM by fluorescence polarization analysis. The method in brief: as §1
Sequence of cAMP-dependent protein kinase type I-alpha regulatory subunit (Homo sapiens) (P10644 whole entry): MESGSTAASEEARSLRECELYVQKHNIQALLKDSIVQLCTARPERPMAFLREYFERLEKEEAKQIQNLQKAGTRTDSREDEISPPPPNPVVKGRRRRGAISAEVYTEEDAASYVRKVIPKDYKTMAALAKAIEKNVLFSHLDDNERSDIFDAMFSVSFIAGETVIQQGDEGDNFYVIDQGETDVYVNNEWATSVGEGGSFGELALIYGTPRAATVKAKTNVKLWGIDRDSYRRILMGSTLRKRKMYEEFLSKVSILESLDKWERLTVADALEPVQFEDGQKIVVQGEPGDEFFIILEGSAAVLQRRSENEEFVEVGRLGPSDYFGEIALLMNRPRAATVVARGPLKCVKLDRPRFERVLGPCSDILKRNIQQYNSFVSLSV

As to `CC(C)C[C@H](NC(=O)[C@H](C)NC(=O)[C@]1(C)CCC/C=C/CCC[C@](C)(NC(=O)[C@H](CO)NC(=O)[C@@H](NC(=O)[C@H](CC(C)C)NC(=O)[C@H](Cc2ccccc2)NC(=O)[C@H](C)NC(=O)[C@H](C)NC(=O)[C@H](CC(C)C)NC(=O)[C@H](CCCCN)NC(=O)[C@H](CCCCN)NC(=O)COCCOCCOCCN)C(C)C)C(=O)N[C@@H](C)C(=O)N[C@@H](CC(C)C)C(=O)N[C@@H](CCCCN)C(=O)N1)C(=O)N[C@@H](CCCCN)C(=O)O`, the result in experiment [1] and in experiment [2] was inactive.

Consider `CC(C)C[C@H](NC(=O)[C@H](C)NC(=O)[C@]1(C)CCC/C=C/CCC[C@](C)(NC(=O)[C@H](CO)NC(=O)[C@@H](NC(=O)[C@H](CC(C)C)NC(=O)[C@H](Cc2ccccc2)NC(=O)[C@H](CCCCN)NC(=O)[C@H](C)NC(=O)[C@H](C)NC(=O)[C@H](CCCCN)NC(=O)[C@H](CCCCN)NC(=O)COCCOCCOCCN)C(C)C)C(=O)N[C@@H](C)C(=O)N[C@@H](CC(C)C)C(=O)N[C@@H](CCCCN)C(=O)N1)C(=O)N[C@@H](CCCCN)C(=O)O`, for which the result in experiment [1] and in experiment [2] was inactive.

As to `CC(C)C[C@@H]1NC(=O)[C@H](C)NC(=O)[C@@](C)(NC(=O)[C@H](CO)NC(=O)[C@@H](NC(=O)[C@H](CC(C)C)NC(=O)[C@H](Cc2ccccc2)NC(=O)[C@H](CCCCN)NC(=O)[C@H](C)NC(=O)[C@H](CC(C)C)NC(=O)[C@H](CCCCN)NC(=O)[C@H](CCCCN)NC(=O)COCCOCCOCCN)C(C)C)CCC/C=C/CCC[C@@](C)(C(=O)N[C@@H](C)C(=O)N[C@@H](C)C(=O)N[C@@H](CCCCN)C(=O)O)NC(=O)[C@H](CCCCN)NC1=O`, the outcome in experiment [1] and in experiment [2] was inactive.

With `CC(C)C[C@H](NC(=O)[C@H](C)NC(=O)[C@]1(C)CCC/C=C/CCC[C@](C)(NC(=O)[C@H](CO)NC(=O)[C@@H](NC(=O)[C@H](CC(C)C)NC(=O)[C@H](Cc2ccccc2)NC(=O)[C@H](CCCCN)NC(=O)[C@H](C)NC(=O)[C@H](CC(C)C)NC(=O)[C@H](CCCCN)NC(=O)[C@H](CCCCN)NC(=O)COCCOCCOCCN)C(C)C)C(=O)N[C@@H](C)C(=O)N[C@@H](C)C(=O)N[C@@H](CCCCN)C(=O)N1)C(=O)N[C@@H](CCCCN)C(=O)O`, the result in experiment [1] and in experiment [2] was inactive.

With `CC(C)C[C@H](NC(=O)[C@H](C)NC(=O)[C@H](CCCCN)NC(=O)COCCOCCOCCN)C(=O)N[C@@H](C)C(=O)N[C@@H](CCCCN)C(=O)N[C@@H](Cc1ccccc1)C(=O)N[C@@H](CC(C)C)C(=O)N[C@H](C(=O)N[C@@H](CO)C(=O)N[C@@]1(C)CCC/C=C/CCC[C@@](C)(C(=O)N[C@@H](C)C(=O)N[C@@H](CC(C)C)C(=O)N[C@@H](CCCCN)C(=O)O)NC(=O)[C@H](CCCCN)NC(=O)[C@H](CC(C)C)NC(=O)[C@H](C)NC1=O)C(C)C`, the result in experiment [1] and in experiment [2] was inactive.

As for `CC(C)C[C@H](NC(=O)[C@H](C)NC(=O)[C@]1(C)CCC/C=C/CCC[C@](C)(NC(=O)[C@H](CO)NC(=O)[C@@H](NC(=O)[C@H](C)NC(=O)[C@H](Cc2ccccc2)NC(=O)[C@H](CCCCN)NC(=O)[C@H](C)NC(=O)[C@H](CC(C)C)NC(=O)[C@H](CCCCN)NC(=O)[C@H](CCCCN)NC(=O)COCCOCCOCCN)C(C)C)C(=O)N[C@@H](C)C(=O)N[C@@H](CC(C)C)C(=O)N[C@@H](CCCCN)C(=O)N1)C(=O)N[C@@H](CCCCN)C(=O)O`, the outcome in experiment [1] and in experiment [2] was inactive.

In the case of `CC(C)C[C@H](NC(=O)[C@H](C)NC(=O)[C@]1(C)CCC/C=C/CCC[C@](C)(NC(=O)[C@H](CO)NC(=O)[C@@H](NC(=O)[C@H](CC(C)C)NC(=O)[C@H](Cc2ccccc2)NC(=O)[C@H](CCCCN)NC(=O)[C@H](C)NC(=O)[C@H](CC(C)C)NC(=O)[C@H](CCCCN)NC(=O)[C@H](CCCCN)NC(=O)COCCOCCOCCN)C(C)C)C(=O)N[C@@H](C)C(=O)N[C@@H](CC(C)C)C(=O)N[C@@H](CCCCN)C(=O)N1)C(=O)N[C@@H](CCCCN)C(=O)O`, the outcome in experiment [1] and in experiment [2] was inactive.

For the compound `CC(C)C[C@@H]1NC(=O)[C@H](C)NC(=O)[C@@](C)(NC(=O)[C@H](CO)NC(=O)[C@@H](NC(=O)[C@H](CC(C)C)NC(=O)[C@H](Cc2ccccc2)NC(=O)[C@H](CCCCN)NC(=O)[C@H](C)NC(=O)[C@H](CC(C)C)NC(=O)[C@H](CCCCN)NC(=O)[C@H](CCCCN)NC(=O)COCCOCCOCCN)C(C)C)CCC/C=C/CCC[C@@](C)(C(=O)N[C@@H](C)C(=O)N[C@@H](CC(C)C)C(=O)N[C@@H](CCCCN)C(=O)O)NC(=O)[C@H](C)NC1=O`, the outcome in experiment [1] and in experiment [2] was inactive.

In the case of `CC(C)C[C@H](NC(=O)[C@H](C)NC(=O)[C@]1(C)CCC/C=C/CCC[C@](C)(NC(=O)[C@H](C)NC(=O)[C@@H](NC(=O)[C@H](CC(C)C)NC(=O)[C@H](Cc2ccccc2)NC(=O)[C@H](CCCCN)NC(=O)[C@H](C)NC(=O)[C@H](CC(C)C)NC(=O)[C@H](CCCCN)NC(=O)[C@H](CCCCN)NC(=O)COCCOCCOCCN)C(C)C)C(=O)N[C@@H](C)C(=O)N[C@@H](CC(C)C)C(=O)N[C@@H](CCCCN)C(=O)N1)C(=O)N[C@@H](CCCCN)C(=O)O`, the result in experiment [1] and in experiment [2] was inactive.

Take `CC(C)C[C@H](NC(=O)[C@H](C)NC(=O)[C@]1(C)CCC/C=C/CCC[C@](C)(NC(=O)[C@H](CO)NC(=O)[C@@H](NC(=O)[C@H](CC(C)C)NC(=O)[C@H](C)NC(=O)[C@H](CCCCN)NC(=O)[C@H](C)NC(=O)[C@H](CC(C)C)NC(=O)[C@H](CCCCN)NC(=O)[C@H](CCCCN)NC(=O)COCCOCCOCCN)C(C)C)C(=O)N[C@@H](C)C(=O)N[C@@H](CC(C)C)C(=O)N[C@@H](CCCCN)C(=O)N1)C(=O)N[C@@H](CCCCN)C(=O)O`: the outcome in experiment [1] and in experiment [2] was inactive.

As for `CC(C)C[C@H](NC(=O)[C@H](C)NC(=O)[C@]1(C)CCC/C=C/CCC[C@](C)(NC(=O)[C@H](CO)NC(=O)[C@@H](NC(=O)[C@H](CC(C)C)NC(=O)[C@H](Cc2ccccc2)NC(=O)[C@H](CCCCN)NC(=O)[C@H](C)NC(=O)[C@H](CC(C)C)NC(=O)[C@H](CCCCN)NC(=O)[C@H](CCCCN)NC(=O)COCCOCCOCCN)C(C)C)C(=O)N[C@@H](C)C(=O)N[C@@H](CC(C)C)C(=O)N[C@@H](CCCCN)C(=O)N1)C(=O)N[C@@H](C)C(=O)O`, the result in experiment [1] and in experiment [2] was inactive.

`CC(C)C[C@H](NC(=O)[C@H](C)NC(=O)[C@]1(C)CCC/C=C/CCC[C@](C)(NC(=O)[C@H](CO)NC(=O)[C@H](C)NC(=O)[C@H](CC(C)C)NC(=O)[C@H](Cc2ccccc2)NC(=O)[C@H](CCCCN)NC(=O)[C@H](C)NC(=O)[C@H](CC(C)C)NC(=O)[C@H](CCCCN)NC(=O)[C@H](CCCCN)NC(=O)COCCOCCOCCN)C(=O)N[C@@H](C)C(=O)N[C@@H](CC(C)C)C(=O)N[C@@H](CCCCN)C(=O)N1)C(=O)N[C@@H](CCCCN)C(=O)O`: the outcome in experiment [1] and in experiment [2] was inactive.

Regarding `CC(C)C[C@H](NC(=O)[C@H](C)NC(=O)[C@]1(C)CCC/C=C/CCC[C@](C)(NC(=O)[C@H](CO)NC(=O)[C@@H](NC(=O)[C@H](CC(C)C)NC(=O)[C@H](Cc2ccccc2)NC(=O)[C@H](CCCCN)NC(=O)[C@H](C)NC(=O)[C@H](CC(C)C)NC(=O)[C@H](CCCCN)NC(=O)[C@H](C)NC(=O)COCCOCCOCCN)C(C)C)C(=O)N[C@@H](C)C(=O)N[C@@H](CC(C)C)C(=O)N[C@@H](CCCCN)C(=O)N1)C(=O)N[C@@H](CCCCN)C(=O)O`, the outcome in experiment [1] and in experiment [2] was inactive.
